Laboratory results from ChEMBL document CHEMBL4130499, “Serendipitous discovery of potent human head and neck squamous cell carcinoma anti-cancer molecules: A fortunate failure of a rational molecular design” (Eur J Med Chem, 2017).
Activity calls are given as the source filed them. The calls are words filed in the database; no cut-off is given here.

Assays:
[1] = Cytotoxicity in human HN6 cells assessed as reduction in cell viability incubated for 24 hrs by MTT assay; assay type: functional, cell-based; conditions: HN-6, 24 h
Summary of the method: (§1)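 HNSCC lines (HN6, HN12, HN13) grown in DMEM with 10% fetal calf serum at 37 °C, 5% CO2, to 70–80% confluence. Seeded, after 24 h exposed to rising compound concentrations for a further 24 h. MTT (5 mg/mL in PBS) added, formazan dissolved in DMSO, absorbance read at 590 nm. IC50 in nM, mean of three independent triplicate experiments ± standard error.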

WSU-HN13 [2] = assay: Induction of PTEN protein expression in human HN13 cells incubated for 24 hrs by Western blot; assay type: functional, cell-based
Summary of the method: (§2)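 HN13 cells treated 24 h with 1.0 or 10.0 nM compound versus vehicle controls. Lysed in Tris pH 7.5/SDS/β-mercaptoethanol with protease inhibitors at 4 °C, protein quantified by BCA. 30 μg loaded for SDS-PAGE, transferred to PVDF, blocked 1 h in 5% milk, probed for PTEN (and pS6) with GAPDH loading control. HRP chemiluminescent detection.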

[3] = Cytotoxicity in human HN12 cells assessed as reduction in cell viability incubated for 24 hrs by MTT assay; assay type: functional, cell-based; conditions: HN12, 24 h; summary of the method: as §1
WSU-HN13 [4] = assay: Cytotoxicity in human HN13 cells assessed as reduction in cell viability incubated for 24 hrs by MTT assay; assay type: functional, cell-based; conditions: WSU-HN13, 24 h; summary of the method: as §1
184B5 = assay: Cytotoxicity in human 184B5 cells assessed as reduction in cell viability incubated for 24 hrs by MTT assay; assay type: cell-based; conditions: 184B5, 24 h
Summary of the method: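 184B5 immortalized non-cancer breast epithelial cells; cytotoxicity over 24 h drug exposure, evaluated alongside the HNSCC lines; IC50 in nM taken as mean of three independent triplicate experiments ± standard error.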

[5] = Selectivity index, ratio of IC50 for cytotoxicity in human […] cells; assay type: toxicity, cell-based; conditions: HN13 cells and 184B5 cells, read-out: Ratio IC50
[6] = target: T1, Histone deacetylase (Homo sapiens) (UniProt Q13547+O15379+Q9UBN7+Q92769+Q9UQL6+Q8WUI4+Q9BY41+Q96DB2+P56524+Q9UKV0+Q969S8); assay: Inhibition of HDAC in human HN13 cells assessed as reduction in histone H3 acetylation incubated for 24 hrs by immunofluorescence assay; assay type: cell-based
Summary of the method: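 HN13 on glass coverslips, overnight at 37 °C, then treated 24 h at 1 and 10 nM, TSA as positive control. Fixed in 4% paraformaldehyde, permeabilized with 0.5% Triton X-100, blocked in 3% BSA/PBS. Anti-AcH3 (lys9) primary 2 h, TRITC anti-rabbit 1 h, nuclear counterstain.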

[7] = target: T1, Histone deacetylase (Homo sapiens); assay: Ratio of inhibition of HDAC in human HN13 cells assessed as increase in histone H3 acetylation to IC50 for inhibition of HDAC in human HeLa nuclear extracts
WSU-HN13 [8] = assay: Induction of PTEN protein expression in human HN13 cells assessed as reduction in PI3K/Akt/mTOR signalling by measuring reduction in pS6 protein expression incubated for 24 hrs by Western blot; assay type: functional, cell-based; summary of the method: as §2
Histone deacetylase = assay: Inhibition of HDAC in human HeLa nuclear extracts incubated for 60 mins using fluorometric substrate by fluorometric assay; assay type: protein assay
Summary of the method: (§3)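 HeLa nuclear extract incubated with compound, assay buffer and acetyl-lysine fluorogenic HDAC substrate for 60 min at 37 °C. Lysine developer then added for a further 30 min at 37 °C. Fluorescence read at ex 370/em 450 nm. Water served as positive control and 20 µM TSA as inhibitor control.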

[9] = target: T1, Histone deacetylase (Homo sapiens); assay: Inhibition of HDAC in human HN13 cells assessed as increase in histone H3 acetylation at 1 nM incubated for 24 hrs by Western blot
[10] = target: T1, Histone deacetylase (Homo sapiens); assay: Inhibition of HDAC in human HeLa nuclear extracts at 500 uM incubated for 60 mins using fluorometric substrate by fluorometric assay; assay type: protein assay; summary of the method: as §3

inhibition [6] | Ratio [7] | IC50 (Histone deacetylase) [nM] | inhibition [9] | inhibition [10] [%] | SMILES | IC50 [1] [nM] | Activity (WSU-HN13 [2]) | IC50 [3] [nM] | IC50 (WSU-HN13 [4]) [nM] | IC50 (184B5) [nM] | selectivity ratio [5] | Activity (WSU-HN13 [8])
Dose-dependent effect | 10 | 292000 | Active | – | O=CN/N=C/c1ccc(NS(=O)(=O)c2ccc(-c3ccccc3)cc2)cc1O | 4.94 | Dose-dependent effect | 5.03 | 9.85 | 1840 | > 186 | Dose-dependent effect
Dose-dependent effect | 10 | – | Active | 20 | NC(=O)c1ccc(NS(=O)(=O)c2ccc(-c3ccccc3)cc2)cc1O | 4.73 | Dose-dependent effect | 4.99 | 9.66 | 1960 | > 200 | Dose-dependent effect
